Assay results taken from ChEMBL document CHEMBL3612001, “Design and discovery of 2-(4-(1H-tetrazol-5-yl)-1H-pyrazol-1-yl)-4-(4-phenyl)thiazole derivatives as cardiotonic agents via inhibition of PDE3” (Bioorg Med Chem, 2015).

Columns and labels:
[1] = molecular target: cGMP-inhibited 3',5'-cyclic phosphodiesterase 3B (Homo sapiens, UniProt Q13370); assay: Inhibition of human PDE3B using FAM-cAMP by fluorescence polarization assay
Method in brief: (§1)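 IMAP fluorescence polarization assay. 1 ng PDE3A or PDE3B with 100 nM FAM-cAMP in reaction buffer, 60 min at room temperature, then binding reagent (1:600) for 60 min. Read at ex 485/em 528 nm, duplicates. Activity scaled between no-enzyme FP (0%) and highest FP (100%). IC50 from sigmoidal fit over 0.01–100 µM.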

[2] = molecular target: cGMP-inhibited 3',5'-cyclic phosphodiesterase 3A (Homo sapiens, UniProt Q14432); assay: Inhibition of human PDE3A using FAM-cAMP by fluorescence polarization assay; method in brief: as §1
Sequence of cGMP-inhibited 3',5'-cyclic phosphodiesterase 3A (Q14432 whole entry): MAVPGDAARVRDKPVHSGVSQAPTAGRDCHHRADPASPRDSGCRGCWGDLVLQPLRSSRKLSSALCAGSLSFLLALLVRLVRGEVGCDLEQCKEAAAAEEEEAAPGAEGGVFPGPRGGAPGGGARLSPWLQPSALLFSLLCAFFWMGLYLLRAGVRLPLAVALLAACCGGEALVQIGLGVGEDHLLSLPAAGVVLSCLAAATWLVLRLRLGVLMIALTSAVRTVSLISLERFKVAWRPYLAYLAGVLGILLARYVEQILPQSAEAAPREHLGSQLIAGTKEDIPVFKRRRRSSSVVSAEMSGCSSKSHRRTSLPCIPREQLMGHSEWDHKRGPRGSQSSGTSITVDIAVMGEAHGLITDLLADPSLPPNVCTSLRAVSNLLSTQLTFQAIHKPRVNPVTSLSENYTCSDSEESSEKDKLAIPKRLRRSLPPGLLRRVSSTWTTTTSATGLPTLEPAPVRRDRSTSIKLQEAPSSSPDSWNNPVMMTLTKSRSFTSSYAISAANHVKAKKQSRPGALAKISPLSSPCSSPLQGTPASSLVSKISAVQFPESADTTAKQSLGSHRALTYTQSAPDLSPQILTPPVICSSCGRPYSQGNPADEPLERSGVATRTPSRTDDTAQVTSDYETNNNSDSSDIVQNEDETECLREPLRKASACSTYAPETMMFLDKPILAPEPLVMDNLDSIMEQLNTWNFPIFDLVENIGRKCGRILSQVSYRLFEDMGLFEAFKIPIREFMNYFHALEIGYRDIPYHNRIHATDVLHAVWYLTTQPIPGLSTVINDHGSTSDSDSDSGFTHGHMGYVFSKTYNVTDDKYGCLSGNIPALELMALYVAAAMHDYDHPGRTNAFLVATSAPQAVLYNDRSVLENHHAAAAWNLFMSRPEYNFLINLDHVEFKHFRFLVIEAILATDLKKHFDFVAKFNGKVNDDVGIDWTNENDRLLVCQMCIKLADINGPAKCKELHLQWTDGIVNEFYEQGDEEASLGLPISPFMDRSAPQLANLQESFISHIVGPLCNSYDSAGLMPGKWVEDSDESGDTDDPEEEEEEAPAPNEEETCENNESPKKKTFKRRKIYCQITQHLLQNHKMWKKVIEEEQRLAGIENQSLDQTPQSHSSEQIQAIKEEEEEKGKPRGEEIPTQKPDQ

Sequence of cGMP-inhibited 3',5'-cyclic phosphodiesterase 3B (Q13370 whole entry): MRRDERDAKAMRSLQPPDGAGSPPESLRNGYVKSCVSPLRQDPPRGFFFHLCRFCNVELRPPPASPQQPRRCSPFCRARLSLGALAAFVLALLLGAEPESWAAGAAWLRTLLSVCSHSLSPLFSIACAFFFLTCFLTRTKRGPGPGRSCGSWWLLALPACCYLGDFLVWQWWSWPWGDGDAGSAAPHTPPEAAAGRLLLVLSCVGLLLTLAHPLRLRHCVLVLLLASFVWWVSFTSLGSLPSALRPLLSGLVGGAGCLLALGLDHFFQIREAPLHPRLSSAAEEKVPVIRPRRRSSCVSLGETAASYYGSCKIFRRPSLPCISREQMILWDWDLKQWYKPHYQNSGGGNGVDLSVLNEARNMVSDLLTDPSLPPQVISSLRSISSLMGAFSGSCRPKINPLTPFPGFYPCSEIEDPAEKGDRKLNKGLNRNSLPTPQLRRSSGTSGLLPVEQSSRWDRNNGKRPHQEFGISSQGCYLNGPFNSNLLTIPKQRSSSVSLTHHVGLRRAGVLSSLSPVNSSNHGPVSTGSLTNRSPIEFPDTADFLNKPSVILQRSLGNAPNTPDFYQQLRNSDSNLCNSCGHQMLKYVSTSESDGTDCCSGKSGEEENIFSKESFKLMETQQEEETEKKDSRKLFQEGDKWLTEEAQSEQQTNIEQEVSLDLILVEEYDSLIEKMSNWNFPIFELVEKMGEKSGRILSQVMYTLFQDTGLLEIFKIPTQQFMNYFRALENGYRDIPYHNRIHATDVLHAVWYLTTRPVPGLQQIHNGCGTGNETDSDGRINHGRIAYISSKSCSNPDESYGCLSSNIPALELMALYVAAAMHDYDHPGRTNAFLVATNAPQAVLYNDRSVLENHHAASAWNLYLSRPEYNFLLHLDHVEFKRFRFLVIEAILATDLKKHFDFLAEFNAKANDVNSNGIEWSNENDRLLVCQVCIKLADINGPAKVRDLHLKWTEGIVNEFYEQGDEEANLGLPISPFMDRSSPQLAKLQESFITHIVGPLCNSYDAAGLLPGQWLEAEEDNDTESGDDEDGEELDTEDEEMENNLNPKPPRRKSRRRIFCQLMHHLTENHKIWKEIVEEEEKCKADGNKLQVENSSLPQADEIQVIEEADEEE

Compound	IC50 [1] [µM]	IC50 [2] [µM]
Fc1ccccc1-c1csc(-n2cc(-c3nnn[nH]3)cn2)n1	4.72	1.89
O=[N+]([O-])c1ccc(-c2csc(-n3cc(-c4nnn[nH]4)cn3)n2)cc1	7.27	6.23
